What all share (format): functional
Test [1] relates to Candida albicans. The test can be described thus: Antifungal activity against Candida albicans 685 after 48 hrs. A digest of the protocol: (§1)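 Clinical isolate C. albicans 685 tested by NCCLS (1997) reference broth method; compound stocks 2 mg/mL in DMSO; miconazole and amphotericin B as standards; MIC read after 24 and 48 h incubation, each determined twice in duplicate experiments.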

The test system of test [2] is Candida albicans. The test can be described thus: Antifungal activity against Candida albicans 685 after 24 hrs. The procedure, abridged:
as §1

In test [3] the test system is Mycobacterium tuberculosis. Put plainly: Antitubercular activity against Mycobacterium tuberculosis H37Rv micro-dilution Resazurin assay. A digest of the protocol:
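Microdilution Resazurin assay (MRA) run for 1 week against reference strain M. tuberculosis H37Rv. Compound stocks were 2 mg/mL in DMSO, with DMSO tested up to 2% (v/v). MIC was the lowest concentration preventing the blue-to-pink Resazurin colour change, read visually twice in duplicate experiments. Viable counts on agar from control and test wells.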

The source of these data is ChEMBL document CHEMBL1149869, “Antifungal and antimycobacterial activity of 1-(3,5-diaryl-4,5-dihydro-1H-pyrazol-4-yl)-1H-imidazole derivatives” (2008).

≈ marks a conversion by molar mass, not a printed value.

As a reminder, the MIC is the least concentration at which growth counts as inhibited. Lower therefore signals greater potency.

As to `CN1N=C(c2ccc(Br)cc2)[C@@H](n2ccnc2)[C@H]1c1ccc(Br)cc1` (racemic), the MIC stood at 0.06 µg/mL (≈ 0.13 µM) in the test with Candida albicans [1], 0.06 µg/mL (≈ 0.13 µM) in the test on Candida albicans [2] and 8 µg/mL (≈ 17.4 µM) in test [3].

Regarding `Cc1ccc(C2=NN(C)[C@H](c3ccc(C)cc3)[C@@H]2n2ccnc2)cc1` (racemic), the MIC in the test with Candida albicans [1] amounted to 64 µg/mL (≈ 194 µM); against Candida albicans [2], 4 µg/mL (≈ 12.1 µM); in test [3], 16 µg/mL (≈ 48.4 µM).

Consider `Brc1ccc(C2=NN[C@H](c3ccc(Br)cc3)[C@H]2n2ccnc2)cc1` (racemic), for which the MIC with Candida albicans [1] came out at 8 µg/mL (≈ 17.9 µM); in the test on Candida albicans [2] it was 4 µg/mL (≈ 8.97 µM); in test [3], 8 µg/mL (≈ 17.9 µM).

Consider `Clc1ccc(C2=NN[C@H](c3ccc(Cl)cc3)[C@H]2n2ccnc2)cc1` (racemic), for which the MIC against Candida albicans [1] is 16 µg/mL (≈ 44.8 µM); against Candida albicans [2], 4 µg/mL (≈ 11.2 µM); in test [3] it was 8 µg/mL (≈ 22.4 µM).

As for `Clc1ccc(C2=NN[C@H](c3ccc(Cl)cc3Cl)[C@H]2n2ccnc2)c(Cl)c1` (racemic), the MIC with Candida albicans [1] came to 64 µg/mL (≈ 150 µM); against Candida albicans [2], 8 µg/mL (≈ 18.8 µM); in test [3], 8 µg/mL (≈ 18.8 µM).

In the case of `CN1N=C(c2ccc(Cl)cc2)[C@@H](n2ccnc2)[C@H]1c1ccc(Cl)cc1` (racemic), the MIC in the test on Candida albicans [1] is 0.06 µg/mL (≈ 0.162 µM); in the test on Candida albicans [2], 0.06 µg/mL (≈ 0.162 µM); in test [3], 8 µg/mL (≈ 21.5 µM).

Turning to `CN1N=C(c2ccc(Cl)cc2Cl)[C@@H](n2ccnc2)[C@H]1c1ccc(Cl)cc1Cl` (racemic), the MIC with Candida albicans [1] turned out to be 32 µg/mL (≈ 72.7 µM); in the test with Candida albicans [2], 0.12 µg/mL (≈ 0.273 µM); in test [3], 16 µg/mL (≈ 36.4 µM).

Turning to `Cc1ccc(C2=NN[C@@H](c3ccc(C)cc3)[C@@H]2n2ccnc2)cc1` (racemic), the MIC against Candida albicans [1] was 64 µg/mL (≈ 202 µM); with Candida albicans [2], 8 µg/mL (≈ 25.3 µM); in test [3], 16 µg/mL (≈ 50.6 µM).

`c1ccc(C2=NN(c3ccccc3)[C@H](c3ccccc3)[C@H]2n2ccnc2)cc1` (racemic): the MIC against Candida albicans [1] is 1 µg/mL (≈ 2.74 µM); in the test on Candida albicans [2], 0.06 µg/mL (≈ 0.165 µM); in test [3], 8 µg/mL (≈ 22 µM).

Consider `Cc1ccc(C2=NN(c3ccccc3)[C@H](c3ccc(C)cc3)[C@H]2n2ccnc2)cc1` (racemic), for which the MIC with Candida albicans [1] stood at 64 µg/mL (≈ 163 µM); with Candida albicans [2], 8 µg/mL (≈ 20.4 µM); in test [3], 4 µg/mL (≈ 10.2 µM).

With `Brc1ccc(C2=NN(c3ccccc3)[C@H](c3ccc(Br)cc3)[C@H]2n2ccnc2)cc1` (racemic), the MIC is 64 µg/mL (≈ 123 µM) in the test on Candida albicans [1], 1 µg/mL (≈ 1.91 µM) in the test with Candida albicans [2] and 8 µg/mL (≈ 15.3 µM) in test [3].

For the molecule `Clc1ccc(C2=NN(c3ccccc3)[C@H](c3ccc(Cl)cc3Cl)[C@H]2n2ccnc2)c(Cl)c1` (racemic), the MIC is more than 64 µg/mL against Candida albicans [1], 2 µg/mL (≈ 3.98 µM) in the test on Candida albicans [2] and 4 µg/mL (≈ 7.96 µM) in test [3].

With `Cc1ccc(C2=NN(c3ccc(F)cc3)[C@H](c3ccc(C)cc3)[C@H]2n2ccnc2)cc1` (racemic), the MIC was 64 µg/mL (≈ 156 µM) with Candida albicans [1], 64 µg/mL (≈ 156 µM) in the test on Candida albicans [2] and 4 µg/mL (≈ 9.74 µM) in test [3].

As to `Fc1ccc(N2N=C(c3ccc(Cl)cc3)[C@H](n3ccnc3)[C@H]2c2ccc(Cl)cc2)cc1` (racemic), the results for the minimum inhibitory concentration (MIC) (against Candida albicans [1]; against Candida albicans [2]; in test [3]) were more than 64 µg/mL, 2 µg/mL (≈ 4.43 µM) and 4 µg/mL (≈ 8.86 µM), respectively.

`Fc1ccc(N2N=C(c3ccc(Br)cc3)[C@H](n3ccnc3)[C@H]2c2ccc(Br)cc2)cc1` (racemic): the results for the MIC (with Candida albicans [1]; with Candida albicans [2]; in test [3]) were more than 64 µg/mL, 8 µg/mL (≈ 14.8 µM) and 4 µg/mL (≈ 7.4 µM), respectively.

On to `Fc1ccc(N2N=C(c3ccccc3)[C@H](n3ccnc3)[C@H]2c2ccccc2)cc1` (racemic), for which the MIC in the test with Candida albicans [1] is 1 µg/mL (≈ 2.61 µM); in the test on Candida albicans [2] it was 0.06 µg/mL (≈ 0.157 µM); in test [3], 8 µg/mL (≈ 20.9 µM).

For `Fc1ccc(N2N=C(c3ccc(Cl)cc3Cl)[C@@H](n3ccnc3)[C@@H]2c2ccc(Cl)cc2Cl)cc1` (racemic), the results for the MIC (in the test with Candida albicans [1]; in the test with Candida albicans [2]; in test [3]) were more than 64 µg/mL, 1 µg/mL (≈ 1.92 µM) and 16 µg/mL (≈ 30.8 µM), respectively.

On to `Clc1ccc(C2=NN(c3ccccc3)[C@H](c3ccc(Cl)cc3)[C@H]2n2ccnc2)cc1` (racemic), for which the MIC in the test with Candida albicans [1] was 64 µg/mL (≈ 148 µM); in the test with Candida albicans [2], 2 µg/mL (≈ 4.62 µM); in test [3], 4 µg/mL (≈ 9.23 µM).

In the case of `c1ccc(C2=NN[C@H](c3ccccc3)[C@H]2n2ccnc2)cc1` (racemic), the MIC with Candida albicans [1] was more than 64 µg/mL; in the test on Candida albicans [2], 16 µg/mL (≈ 55.5 µM); in test [3], 16 µg/mL (≈ 55.5 µM).

As for `CN1N=C(c2ccccc2)[C@@H](n2ccnc2)[C@H]1c1ccccc1` (racemic), the MIC came to 64 µg/mL (≈ 212 µM) with Candida albicans [1], 1 µg/mL (≈ 3.31 µM) in the test with Candida albicans [2] and 8 µg/mL (≈ 26.5 µM) in test [3].

In the case of `C[C@@H]1[C@H](O)[C@@H](C)/C=C/C=C/C=C/C=C/C=C/C=C/C=C/[C@H](O[C@@H]2O[C@H](C)[C@@H](O)[C@H](N)[C@@H]2O)C[C@@H]2O[C@](O)(C[C@@H](O)C[C@@H](O)[C@H](O)CC[C@@H](O)C[C@@H](O)CC(=O)O[C@H]1C)C[C@H](O)[C@H]2C(=O)O` [AMPHOTERICIN B], the MIC in the test with Candida albicans [1] and against Candida albicans [2] was 1 µg/mL (≈ 1.08 µM) in each case.

Molecule `NNC(=O)c1ccncc1` [ISONIAZID] returned an MIC in test [3] of 0.5 µg/mL (≈ 3.65 µM).

Take `Clc1ccc(COC(Cn2ccnc2)c2ccc(Cl)cc2Cl)c(Cl)c1` (stereo not given) [MICONAZOLE]: the MIC against Candida albicans [1] is 0.12 µg/mL (≈ 0.288 µM); against Candida albicans [2], 0.06 µg/mL (≈ 0.144 µM).
